# According to ChEMBL document CHEMBL5705905, “Pharmacological targeting of kinases MST1 and MST2 augments tissue repair and regeneration” (Sci Transl Med, 2016):
# Calls of active or inactive are those of the source. The calls are words filed in the database; no cut-off is given here.
# Tests used:
# [1] = target: T1, Serine/threonine-protein kinase 4 (Homo sapiens, UniProt Q13043); assay: Inhibition of recombinant His-tagged full-length MST1 (unknown origin) expressing in Escherichia coli assessed as MOB1a phosphorylation level incubated for 30 min in the presence of 100 uM ATP by immunoblot analysis
# T1 sequence (Q13043 whole entry): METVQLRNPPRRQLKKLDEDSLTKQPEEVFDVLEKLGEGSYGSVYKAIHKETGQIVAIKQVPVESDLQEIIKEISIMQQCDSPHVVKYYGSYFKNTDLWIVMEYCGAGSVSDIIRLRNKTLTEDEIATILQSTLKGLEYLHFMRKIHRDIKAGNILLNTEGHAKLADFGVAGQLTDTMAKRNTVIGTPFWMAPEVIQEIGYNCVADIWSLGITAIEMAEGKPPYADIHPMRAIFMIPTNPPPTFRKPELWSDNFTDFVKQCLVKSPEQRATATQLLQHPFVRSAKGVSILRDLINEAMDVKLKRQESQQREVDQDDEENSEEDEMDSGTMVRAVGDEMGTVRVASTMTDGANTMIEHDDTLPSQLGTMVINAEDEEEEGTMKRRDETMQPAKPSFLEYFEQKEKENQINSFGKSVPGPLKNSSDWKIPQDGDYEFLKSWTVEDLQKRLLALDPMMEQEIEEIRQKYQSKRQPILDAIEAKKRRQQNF
# [2] = target: Mitotic checkpoint serine/threonine-protein kinase BUB1 (Homo sapiens) (UniProt O43683); assay: Inhibition of BUB1 (unknown origin) assessed as remaining activity at 1 uM by Kinome scan method relative to control
# How it was run: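 KINOMEscan active-site-dependent competition-binding panel of 468 kinases, compound at 1 μM from a DMSO stock. Result reported as ctrl% = (test signal − positive control signal)/(negative control signal − positive control signal) × 100. The negative control is DMSO (100%) and the positive control is a control compound (0%). Lower ctrl% means tighter binding.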
# [3] = target: Calcium/calmodulin-dependent protein kinase type II subunit alpha (Homo sapiens) (UniProt Q9UQM7); assay: Inhibition of CAMK2A (unknown origin) assessed as remaining activity at 1 uM by Kinome scan method relative to control
# How it was run: (§1)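 Active-site-dependent competition-binding profiling (KINOMEscan) at 1 μM against a 468-kinase panel; compound supplied from a 10 mM DMSO stock. Read-out is ctrl% = (test signal − positive control signal)/(negative control signal − positive control signal) × 100. DMSO is the negative control (100%) and a control compound the positive control (0%). Lower ctrl% means tighter binding.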
# [4] = target: Calcium/calmodulin-dependent protein kinase type II subunit delta (Homo sapiens) (UniProt Q13557); assay: Inhibition of CAMK2D (unknown origin) assessed as remaining activity at 1 uM by Kinome scan method relative to control; how it was run: as §1
# Calcium/calmodulin-dependent protein kinase type II subunit delta (Homo sapiens), sequence (Q13557 whole entry): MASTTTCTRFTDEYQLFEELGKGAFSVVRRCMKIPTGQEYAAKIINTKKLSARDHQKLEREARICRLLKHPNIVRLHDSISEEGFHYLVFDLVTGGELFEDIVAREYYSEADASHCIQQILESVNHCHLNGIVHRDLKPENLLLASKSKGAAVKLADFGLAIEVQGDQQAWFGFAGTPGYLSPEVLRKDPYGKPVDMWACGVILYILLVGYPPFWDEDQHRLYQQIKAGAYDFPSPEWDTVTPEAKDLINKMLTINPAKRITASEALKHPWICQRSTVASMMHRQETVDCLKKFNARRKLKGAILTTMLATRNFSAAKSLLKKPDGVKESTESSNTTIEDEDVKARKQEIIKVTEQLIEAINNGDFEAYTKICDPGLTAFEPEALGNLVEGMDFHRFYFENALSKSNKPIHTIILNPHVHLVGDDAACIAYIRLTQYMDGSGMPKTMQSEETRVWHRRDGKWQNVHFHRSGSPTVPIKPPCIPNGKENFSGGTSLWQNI
# [5] = target: Cyclin-dependent kinase 4/cyclin D1 (Homo sapiens) (UniProt P11802+P24385); assay: Inhibition of CDK4/cyclinD1 (unknown origin) assessed as remaining activity at 1 uM by Kinome scan method relative to control; assay type: protein-complex assay; how it was run: as §1
# [6] = target: CDK4/Cyclin D3 (Homo sapiens) (UniProt P11802+P30281); assay: Inhibition of CDK4/cyclinD3 (unknown origin) assessed as remaining activity at 1 uM by Kinome scan method relative to control; assay type: protein-complex assay; how it was run: as §1
# [7] = target: Inhibitor of nuclear factor kappa-B kinase subunit beta (Homo sapiens) (UniProt O14920); assay: Inhibition of IKK-beta (unknown origin) assessed as remaining activity at 1 uM by Kinome scan method relative to control
# Inhibitor of nuclear factor kappa-B kinase subunit beta (Homo sapiens), sequence (O14920 whole entry): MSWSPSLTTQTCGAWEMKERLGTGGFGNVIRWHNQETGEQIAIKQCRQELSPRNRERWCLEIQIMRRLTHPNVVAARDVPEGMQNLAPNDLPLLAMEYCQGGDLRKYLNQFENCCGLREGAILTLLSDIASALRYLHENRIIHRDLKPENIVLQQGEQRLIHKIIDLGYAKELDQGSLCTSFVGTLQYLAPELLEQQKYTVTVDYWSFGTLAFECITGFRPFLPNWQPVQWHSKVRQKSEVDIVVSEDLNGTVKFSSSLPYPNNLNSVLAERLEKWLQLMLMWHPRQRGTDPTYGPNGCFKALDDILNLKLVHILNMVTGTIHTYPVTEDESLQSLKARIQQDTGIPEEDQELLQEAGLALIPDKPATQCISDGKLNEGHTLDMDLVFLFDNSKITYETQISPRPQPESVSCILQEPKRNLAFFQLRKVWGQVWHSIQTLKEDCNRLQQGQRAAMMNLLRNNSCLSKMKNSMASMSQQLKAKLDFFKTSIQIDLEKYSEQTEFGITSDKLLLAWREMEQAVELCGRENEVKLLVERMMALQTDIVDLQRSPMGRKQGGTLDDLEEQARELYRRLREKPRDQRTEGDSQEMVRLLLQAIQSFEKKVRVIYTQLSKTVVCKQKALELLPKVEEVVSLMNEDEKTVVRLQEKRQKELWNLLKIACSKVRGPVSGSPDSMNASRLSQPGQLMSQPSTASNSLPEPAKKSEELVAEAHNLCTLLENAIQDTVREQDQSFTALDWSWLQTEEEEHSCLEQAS
# [8] = target: Mitogen-activated protein kinase 10 (Homo sapiens) (UniProt P53779); assay: Inhibition of JNK3 (unknown origin) assessed as remaining activity at 1 uM by Kinome scan method relative to control
# [9] = target: Serine/threonine-protein kinase MARK2 (Homo sapiens) (UniProt Q7KZI7); assay: Inhibition of MARK2 (unknown origin) assessed as remaining activity at 1 uM by Kinome scan method relative to control
# Serine/threonine-protein kinase MARK2 (Homo sapiens), sequence (Q7KZI7 whole entry): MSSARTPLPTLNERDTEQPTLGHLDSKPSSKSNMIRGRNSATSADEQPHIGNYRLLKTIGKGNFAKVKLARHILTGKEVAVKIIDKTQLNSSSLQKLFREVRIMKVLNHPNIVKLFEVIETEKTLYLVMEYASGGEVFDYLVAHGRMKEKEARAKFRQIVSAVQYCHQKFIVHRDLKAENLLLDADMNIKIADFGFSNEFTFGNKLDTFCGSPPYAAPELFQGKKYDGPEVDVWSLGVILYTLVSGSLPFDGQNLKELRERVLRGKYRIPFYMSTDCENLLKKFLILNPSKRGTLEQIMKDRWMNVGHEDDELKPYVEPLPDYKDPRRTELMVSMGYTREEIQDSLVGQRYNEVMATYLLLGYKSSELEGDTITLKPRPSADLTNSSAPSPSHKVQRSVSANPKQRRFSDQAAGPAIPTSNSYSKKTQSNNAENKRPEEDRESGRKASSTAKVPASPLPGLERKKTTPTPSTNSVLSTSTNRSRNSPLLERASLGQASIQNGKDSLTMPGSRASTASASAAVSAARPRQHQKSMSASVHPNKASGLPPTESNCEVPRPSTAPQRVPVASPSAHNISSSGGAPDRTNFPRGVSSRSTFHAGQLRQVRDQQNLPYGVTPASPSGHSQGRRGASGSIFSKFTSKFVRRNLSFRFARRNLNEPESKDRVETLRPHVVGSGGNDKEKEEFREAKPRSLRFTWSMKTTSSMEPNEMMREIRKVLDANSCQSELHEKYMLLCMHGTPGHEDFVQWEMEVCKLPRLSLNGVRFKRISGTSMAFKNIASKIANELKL
# [10] = target: MAP kinase-interacting serine/threonine-protein kinase 1 (Homo sapiens) (UniProt Q9BUB5); assay: Inhibition of MKNK1 (unknown origin) assessed as remaining activity at 1 uM by Kinome scan method relative to control
# MAP kinase-interacting serine/threonine-protein kinase 1 (Homo sapiens), sequence (Q9BUB5 whole entry, looked up): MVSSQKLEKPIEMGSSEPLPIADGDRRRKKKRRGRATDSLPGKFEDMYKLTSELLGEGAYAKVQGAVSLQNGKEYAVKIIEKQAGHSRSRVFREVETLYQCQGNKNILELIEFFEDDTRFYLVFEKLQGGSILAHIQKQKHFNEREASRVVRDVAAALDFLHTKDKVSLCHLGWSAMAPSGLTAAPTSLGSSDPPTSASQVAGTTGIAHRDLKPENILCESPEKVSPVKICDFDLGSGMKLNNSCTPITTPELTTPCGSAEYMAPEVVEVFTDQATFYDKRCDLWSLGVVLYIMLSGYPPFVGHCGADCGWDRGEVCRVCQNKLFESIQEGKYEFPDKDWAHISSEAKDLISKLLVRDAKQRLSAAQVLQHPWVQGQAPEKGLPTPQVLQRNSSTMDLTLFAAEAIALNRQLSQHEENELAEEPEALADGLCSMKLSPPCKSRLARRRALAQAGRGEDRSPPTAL
# [11] = target: Serine/threonine-protein kinase PAK 5 (Homo sapiens) (UniProt Q9P286); assay: Inhibition of PAK7 (unknown origin) assessed as remaining activity at 1 uM by Kinome scan method relative to control
# [12] = target: Phosphatidylinositol 3-kinase C2 domain-containing subunit gamma (Homo sapiens) (UniProt O75747); assay: Inhibition of PIK3C2G (unknown origin) assessed as remaining activity at 1 uM by Kinome scan method relative to control
# [13] = system: Phosphatidylinositol 4,5-bisphosphate 3-kinase catalytic subunit alpha isoform (Homo sapiens), P42336 [H1047L]; assay: Inhibition of PIK3CA H1047L mutant (unknown origin) assessed as remaining activity at 1 uM by Kinome scan method relative to control
# [14] = target: Serine/threonine-protein kinase SIK3 (Homo sapiens) (UniProt Q9Y2K2); assay: Inhibition of QSK (unknown origin) assessed as remaining activity at 1 uM by Kinome scan method relative to control
# [15] = target: Serine/threonine-protein kinase RIO2 (Homo sapiens) (UniProt Q9BVS4); assay: Inhibition of RIOK2 (unknown origin) assessed as remaining activity at 1 uM by Kinome scan method relative to control
# Serine/threonine-protein kinase RIO2 (Homo sapiens), sequence (Q9BVS4 whole entry, looked up): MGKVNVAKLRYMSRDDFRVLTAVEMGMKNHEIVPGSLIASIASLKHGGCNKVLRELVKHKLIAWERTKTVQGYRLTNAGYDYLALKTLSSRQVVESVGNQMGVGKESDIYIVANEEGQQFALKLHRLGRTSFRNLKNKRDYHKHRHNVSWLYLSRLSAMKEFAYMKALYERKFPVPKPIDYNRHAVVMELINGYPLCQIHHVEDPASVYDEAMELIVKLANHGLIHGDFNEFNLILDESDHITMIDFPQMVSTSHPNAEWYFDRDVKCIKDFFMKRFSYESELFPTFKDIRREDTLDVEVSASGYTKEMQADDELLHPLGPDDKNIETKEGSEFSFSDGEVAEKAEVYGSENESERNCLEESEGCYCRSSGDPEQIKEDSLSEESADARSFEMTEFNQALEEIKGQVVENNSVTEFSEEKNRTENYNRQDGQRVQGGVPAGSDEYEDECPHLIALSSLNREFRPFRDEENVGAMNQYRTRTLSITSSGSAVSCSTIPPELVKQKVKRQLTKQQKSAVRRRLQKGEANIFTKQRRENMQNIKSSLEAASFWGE
# [16] = target: Serine/threonine-protein kinase SBK1 (Homo sapiens) (UniProt Q52WX2); assay: Inhibition of SBK1 (unknown origin) assessed as remaining activity at 1 uM by Kinome scan method relative to control
# Serine/threonine-protein kinase SBK1 (Homo sapiens), sequence (Q52WX2 whole entry): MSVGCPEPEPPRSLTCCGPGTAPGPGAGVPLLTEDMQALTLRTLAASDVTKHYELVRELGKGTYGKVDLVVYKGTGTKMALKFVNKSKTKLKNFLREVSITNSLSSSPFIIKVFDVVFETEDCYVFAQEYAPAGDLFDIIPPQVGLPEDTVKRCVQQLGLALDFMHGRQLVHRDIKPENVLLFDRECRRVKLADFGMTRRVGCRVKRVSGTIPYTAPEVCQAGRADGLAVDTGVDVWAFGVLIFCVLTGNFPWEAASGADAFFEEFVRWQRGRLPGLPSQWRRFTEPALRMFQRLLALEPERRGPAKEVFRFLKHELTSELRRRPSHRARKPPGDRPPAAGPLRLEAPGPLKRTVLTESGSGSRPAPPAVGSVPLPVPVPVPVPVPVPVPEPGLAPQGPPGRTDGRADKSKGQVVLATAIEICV
# [17] = target: Angiopoietin-1 receptor (Homo sapiens) (UniProt Q02763); assay: Inhibition of TIE2 (unknown origin) assessed as remaining activity at 1 uM by Kinome scan method relative to control
# Angiopoietin-1 receptor (Homo sapiens), sequence (Q02763 whole entry): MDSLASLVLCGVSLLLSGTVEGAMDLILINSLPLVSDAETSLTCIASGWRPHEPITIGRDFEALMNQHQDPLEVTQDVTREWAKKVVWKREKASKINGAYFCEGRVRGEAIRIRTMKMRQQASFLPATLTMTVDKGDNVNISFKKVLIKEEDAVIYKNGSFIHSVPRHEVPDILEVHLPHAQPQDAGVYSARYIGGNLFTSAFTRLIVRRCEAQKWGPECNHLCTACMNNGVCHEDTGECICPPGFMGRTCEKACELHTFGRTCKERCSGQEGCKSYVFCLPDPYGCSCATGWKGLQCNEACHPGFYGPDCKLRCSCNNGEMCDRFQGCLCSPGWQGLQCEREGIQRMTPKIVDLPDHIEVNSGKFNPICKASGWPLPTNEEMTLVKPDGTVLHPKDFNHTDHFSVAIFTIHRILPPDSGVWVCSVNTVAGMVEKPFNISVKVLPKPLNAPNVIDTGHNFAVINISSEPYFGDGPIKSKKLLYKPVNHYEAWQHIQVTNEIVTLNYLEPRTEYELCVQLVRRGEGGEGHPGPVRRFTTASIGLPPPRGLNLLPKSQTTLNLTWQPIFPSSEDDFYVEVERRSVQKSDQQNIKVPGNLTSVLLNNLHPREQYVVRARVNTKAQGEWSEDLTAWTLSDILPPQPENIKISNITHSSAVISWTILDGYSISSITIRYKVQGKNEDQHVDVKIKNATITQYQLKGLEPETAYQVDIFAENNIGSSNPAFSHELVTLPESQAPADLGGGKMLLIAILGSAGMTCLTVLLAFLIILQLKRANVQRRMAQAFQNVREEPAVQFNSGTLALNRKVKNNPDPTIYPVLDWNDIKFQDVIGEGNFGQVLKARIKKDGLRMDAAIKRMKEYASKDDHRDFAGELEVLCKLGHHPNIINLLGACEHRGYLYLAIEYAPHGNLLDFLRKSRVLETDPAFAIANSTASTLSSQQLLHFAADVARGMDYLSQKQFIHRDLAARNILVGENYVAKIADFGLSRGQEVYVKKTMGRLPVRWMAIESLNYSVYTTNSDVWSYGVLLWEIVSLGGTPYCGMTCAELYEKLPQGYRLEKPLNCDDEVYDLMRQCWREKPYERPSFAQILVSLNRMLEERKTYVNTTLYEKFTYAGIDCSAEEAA
# [18] = target: Tyrosine-protein kinase ABL1 (Homo sapiens, UniProt P00519, M351T); assay: Inhibition of phosphorylated ABL1 M351T mutant (unknown origin) in presence of ATP by enzymatic assay
# [19] = species: Homo sapiens; assay: Inhibition of recombinant His-tagged full-length MST1 D109A mutant (unknown origin) expressing in Escherichia coli assessed as GST-tagged MOB1 phosphorylation level at 0.01 to 1 uM incubated for 15 min by immunoblot analysis; details: dose 0.01-1 µM
# [20] = Acute toxicity in wild-type mouse assessed as ratio of liver weight to body weight at 1 mg/kg,ip administrated twice daily for 6 days; assay type: organism-based; details: in vivo, 144 h, time 6 day
# How it was run: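 Wild-type mice underwent two-thirds partial hepatectomy with vehicle or 1 mg/kg i.p. twice per day, starting with a dose before surgery. Liver/body weight ratio was followed over postoperative days, n = 5; means ± SD.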
# [21] = system: Mus musculus; assay: Anti-colitis activity against DSS-induced mouse assessed as cancerous phenotype at 1 mg/kg, ip administrated daily for 1 week; assay type: functional, organism-based; details: Colon, time 1.0 weeks
# How it was run: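 DSS given orally for 7 days. Mice received 1 mg/kg intraperitoneally daily for 1 week. Animals were followed for more than 10 months for cancerous phenotypes.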
# [22] = target: Serine/threonine-protein kinase 3 (Homo sapiens, UniProt Q13188, D109A)
structure (smiles),measurement,setting,value
CN1C(=O)c2sccc2N(C)c2nc(Nc3ccc(S(N)(=O)=O)cc3)ncc21,IC50,[1],1230 nM
same,Activity,[2],95%
same,Activity,[3],77%
same,Activity,[4],100%
same,Activity,[5],93%
same,Activity,[6],100%
same,Activity,[7],100%
same,Activity,[8],82%
same,Activity,[9],93%
same,Activity,[10],100%
same,Activity,[11],85%
same,Activity,[12],100%
same,Activity,[13],4.6%
same,Activity,[14],87%
same,Activity,[15],95%
same,Activity,[16],42%
same,Activity,[17],74%
same,IC50,[18],17.6 nM
same,inhibition,[19],Active
same,Activity,[20],Non-Toxic
same,Activity,[21],Active
same,IC50,[22],1040 nM
